Reference: ChEMBL document CHEMBL4680072, “Synthesis and evaluation of a radioiodinated 4,6-diaryl-3-cyano-2-pyridinone derivative as a survivin targeting SPECT probe for tumor imaging” (Bioorg Med Chem Lett, 2016)

Tests used:
[1] = Biodistribution in stomach of BALB/c nu/nu mouse xenografted with human MDA-MB-231 cells at 7.4 kBq, iv using [125I] labeled compound measured after 30 mins by gamma counter method; type: ADME, organism-based; conditions: in vivo, 0.5 h
Method in brief: (§1)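 Radioactivity in each excised tissue is expressed as percent injected dose per gram (% ID/g). Each value is the mean (SD) of three tumor-bearing mice per time point (n = 3).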

[2] = Biodistribution in liver of BALB/c nu/nu mouse xenografted with human MDA-MB-231 cells at 7.4 kBq, iv using [125I] labeled compound measured after 60 mins by gamma counter method; type: ADME, organism-based; conditions: in vivo, 1 h; method in brief: as §1
[3] = Biodistribution in heart of BALB/c nu/nu mouse xenografted with human MDA-MB-231 cells at 7.4 kBq, iv using [125I] labeled compound measured after 180 mins by gamma counter method; type: ADME, organism-based; conditions: in vivo, 3 h; method in brief: as §1
[4] = Biodistribution in brain of BALB/c nu/nu mouse xenografted with human MDA-MB-231 cells at 7.4 kBq, iv using [125I] labeled compound measured after 180 mins by gamma counter method; type: ADME, organism-based; conditions: in vivo, 3 h; method in brief: as §1
[5] = Biodistribution in pancreas of BALB/c nu/nu mouse xenografted with human MDA-MB-231 cells at 7.4 kBq, iv using [125I] labeled compound measured after 180 mins by gamma counter method; type: ADME, organism-based; conditions: in vivo, 3 h; method in brief: as §1
[6] = Biodistribution in heart of BALB/c nu/nu mouse xenografted with human MDA-MB-231 cells at 7.4 kBq, iv using [125I] labeled compound measured after 60 mins by gamma counter method; type: ADME, organism-based; conditions: in vivo, 1 h; method in brief: as §1
[7] = Biodistribution in stomach of BALB/c nu/nu mouse xenografted with human MDA-MB-231 cells at 7.4 kBq, iv using [125I] labeled compound measured after 60 mins by gamma counter method; type: ADME, organism-based; conditions: in vivo, 1 h; method in brief: as §1
[8] = Biodistribution in intestine of BALB/c nu/nu mouse xenografted with human MDA-MB-231 cells at 7.4 kBq, iv using [125I] labeled compound measured after 30 mins by gamma counter method; type: ADME, organism-based; conditions: in vivo, 0.5 h; method in brief: as §1
[9] = Biodistribution in pancreas of BALB/c nu/nu mouse xenografted with human MDA-MB-231 cells at 7.4 kBq, iv using [125I] labeled compound measured after 60 mins by gamma counter method; type: ADME, organism-based; conditions: in vivo, 1 h; method in brief: as §1
[10] = Biodistribution in liver of BALB/c nu/nu mouse xenografted with human MDA-MB-231 cells at 7.4 kBq, iv using [125I] labeled compound measured after 30 mins by gamma counter method; type: ADME, organism-based; conditions: in vivo, 0.5 h; method in brief: as §1
[11] = Biodistribution in blood of BALB/c nu/nu mouse xenografted with human MDA-MB-231 cells at 7.4 kBq, iv using [125I] labeled compound measured after 60 mins by gamma counter method; type: ADME, organism-based; conditions: in vivo, 1 h; method in brief: as §1
[12] = Biodistribution in intestine of BALB/c nu/nu mouse xenografted with human MDA-MB-231 cells at 7.4 kBq, iv using [125I] labeled compound measured after 60 mins by gamma counter method; type: ADME, organism-based; conditions: in vivo, 1 h; method in brief: as §1
[13] = Biodistribution in kidney of BALB/c nu/nu mouse xenografted with human MDA-MB-231 cells at 7.4 kBq, iv using [125I] labeled compound measured after 180 mins by gamma counter method; type: ADME, organism-based; conditions: in vivo, 3 h; method in brief: as §1
[14] = Biodistribution in tumor of BALB/c nu/nu mouse xenografted with human MDA-MB-231 cells at 7.4 kBq, iv using [125I] labeled compound measured after 180 mins by gamma counter method; type: ADME, organism-based, Neoplasm; conditions: in vivo, 3 h; method in brief: as §1
[15] = Biodistribution in brain of BALB/c nu/nu mouse xenografted with human MDA-MB-231 cells at 7.4 kBq, iv using [125I] labeled compound measured after 60 mins by gamma counter method; type: ADME, organism-based; conditions: in vivo, 1 h; method in brief: as §1
[16] = Biodistribution in spleen of BALB/c nu/nu mouse xenografted with human MDA-MB-231 cells at 7.4 kBq, iv using [125I] labeled compound measured after 180 mins by gamma counter method; type: ADME, organism-based; conditions: in vivo, 3 h; method in brief: as §1
[17] = Biodistribution in blood of BALB/c nu/nu mouse xenografted with human MDA-MB-231 cells at 7.4 kBq, iv using [125I] labeled compound measured after 30 mins by gamma counter method; type: ADME, organism-based; conditions: in vivo, 0.5 h; method in brief: as §1
[18] = Biodistribution in liver of BALB/c nu/nu mouse xenografted with human MDA-MB-231 cells at 7.4 kBq, iv using [125I] labeled compound measured after 180 mins by gamma counter method; type: ADME, organism-based; conditions: in vivo, 3 h; method in brief: as §1
[19] = Biodistribution in heart of BALB/c nu/nu mouse xenografted with human MDA-MB-231 cells at 7.4 kBq, iv using [125I] labeled compound measured after 30 mins by gamma counter method; type: ADME, organism-based; conditions: in vivo, 0.5 h; method in brief: as §1
[20] = Biodistribution in spleen of BALB/c nu/nu mouse xenografted with human MDA-MB-231 cells at 7.4 kBq, iv using [125I] labeled compound measured after 30 mins by gamma counter method; type: ADME, organism-based; conditions: in vivo, 0.5 h; method in brief: as §1
[21] = Biodistribution in lung of BALB/c nu/nu mouse xenografted with human MDA-MB-231 cells at 7.4 kBq, iv using [125I] labeled compound measured after 180 mins by gamma counter method; type: ADME, organism-based; conditions: in vivo, 3 h; method in brief: as §1
[22] = Biodistribution in muscle of BALB/c nu/nu mouse xenografted with human MDA-MB-231 cells at 7.4 kBq, iv using [125I] labeled compound measured after 30 mins by gamma counter method; type: ADME, organism-based, Muscle tissue; conditions: in vivo, 0.5 h; method in brief: as §1
[23] = Biodistribution in tumor of BALB/c nu/nu mouse xenografted with human MDA-MB-231 cells at 7.4 kBq, iv using [125I] labeled compound measured after 60 mins by gamma counter method; type: ADME, organism-based, Neoplasm; conditions: in vivo, 1 h; method in brief: as §1
[24] = Biodistribution in muscle of BALB/c nu/nu mouse xenografted with human MDA-MB-231 cells at 7.4 kBq, iv using [125I] labeled compound measured after 180 mins by gamma counter method; type: ADME, organism-based, Muscle tissue; conditions: in vivo, 3 h; method in brief: as §1
[25] = Biodistribution in intestine of BALB/c nu/nu mouse xenografted with human MDA-MB-231 cells at 7.4 kBq, iv using [125I] labeled compound measured after 180 mins by gamma counter method; type: ADME, organism-based; conditions: in vivo, 3 h; method in brief: as §1
[26] = Biodistribution in stomach of BALB/c nu/nu mouse xenografted with human MDA-MB-231 cells at 7.4 kBq, iv using [125I] labeled compound measured after 180 mins by gamma counter method; type: ADME, organism-based; conditions: in vivo, 3 h; method in brief: as §1
[27] = Biodistribution in tumor of BALB/c nu/nu mouse xenografted with human MDA-MB-231 cells at 7.4 kBq, iv using [125I] labeled compound measured after 30 mins by gamma counter method; type: ADME, organism-based, Neoplasm; conditions: in vivo, 0.5 h; method in brief: as §1
[28] = Biodistribution in kidney of BALB/c nu/nu mouse xenografted with human MDA-MB-231 cells at 7.4 kBq, iv using [125I] labeled compound measured after 30 mins by gamma counter method; type: ADME, organism-based; conditions: in vivo, 0.5 h; method in brief: as §1
[29] = Biodistribution in muscle of BALB/c nu/nu mouse xenografted with human MDA-MB-231 cells at 7.4 kBq, iv using [125I] labeled compound measured after 60 mins by gamma counter method; type: ADME, organism-based, Muscle tissue; conditions: in vivo, 1 h; method in brief: as §1
[30] = Biodistribution in kidney of BALB/c nu/nu mouse xenografted with human MDA-MB-231 cells at 7.4 kBq, iv using [125I] labeled compound measured after 60 mins by gamma counter method; type: ADME, organism-based; conditions: in vivo, 1 h; method in brief: as §1
[31] = Biodistribution in blood of BALB/c nu/nu mouse xenografted with human MDA-MB-231 cells at 7.4 kBq, iv using [125I] labeled compound measured after 180 mins by gamma counter method; type: ADME, organism-based; conditions: in vivo, 3 h; method in brief: as §1
[32] = Biodistribution in spleen of BALB/c nu/nu mouse xenografted with human MDA-MB-231 cells at 7.4 kBq, iv using [125I] labeled compound measured after 60 mins by gamma counter method; type: ADME, organism-based; conditions: in vivo, 1 h; method in brief: as §1
[33] = Biodistribution in pancreas of BALB/c nu/nu mouse xenografted with human MDA-MB-231 cells at 7.4 kBq, iv using [125I] labeled compound measured after 30 mins by gamma counter method; type: ADME, organism-based; conditions: in vivo, 0.5 h; method in brief: as §1
[34] = Biodistribution in brain of BALB/c nu/nu mouse xenografted with human MDA-MB-231 cells at 7.4 kBq, iv using [125I] labeled compound measured after 30 mins by gamma counter method; type: ADME, organism-based; conditions: in vivo, 0.5 h; method in brief: as §1
[35] = Biodistribution in lung of BALB/c nu/nu mouse xenografted with human MDA-MB-231 cells at 7.4 kBq, iv using [125I] labeled compound measured after 30 mins by gamma counter method; type: ADME, organism-based; conditions: in vivo, 0.5 h; method in brief: as §1
[36] = Biodistribution in lung of BALB/c nu/nu mouse xenografted with human MDA-MB-231 cells at 7.4 kBq, iv using [125I] labeled compound measured after 60 mins by gamma counter method; type: ADME, organism-based; conditions: in vivo, 1 h; method in brief: as §1

Q: For CCCN1CCC(C(=O)N(C)Cc2cc(Cl)cc(-c3cc(-c4cc(C(F)(F)F)ccc4[125I])c(C#N)c(=O)[nH]3)c2O)CC1, which Drug uptake [1] is on record?
A: The Drug uptake was 3.54 % ID/g.

Q: What about the Drug uptake [2] of the same compound?
A: Its Drug uptake is 10.01 % ID/g.

Q: And the Drug uptake [3]?
A: The Drug uptake was 0.51 % ID/g.

Q: What about the Drug uptake [4] of the same compound?
A: Its Drug uptake is 0.05 % ID/g.

Q: And the Drug uptake [5]?
A: Its Drug uptake is 0.61 % ID/g.

Q: What about the Drug uptake [6] of the same compound?
A: Its Drug uptake is 0.53 % ID/g.

Q: What about the Drug uptake [7] of the same compound?
A: Its Drug uptake is 5.33 % ID/g.

Q: And the Drug uptake [8]?
A: Its Drug uptake is 10.1 % ID/g.

Q: What about the Drug uptake [9] of the same compound?
A: Its Drug uptake is 0.55 % ID/g.

Q: What about the Drug uptake [10] of the same compound?
A: Its Drug uptake is 16.3 % ID/g.

Q: What about the Drug uptake [11] of the same compound?
A: Its Drug uptake is 0.72 % ID/g.

Q: And the Drug uptake [12]?
A: Its Drug uptake is 25.3 % ID/g.

Q: What about the Drug uptake [13] of the same compound?
A: The Drug uptake was 1.22 % ID/g.

Q: And the Drug uptake [14]?
A: The Drug uptake was 0.65 % ID/g.

Q: What about the Drug uptake [15] of the same compound?
A: Its Drug uptake is 0.06 % ID/g.

Q: What about the Drug uptake [16] of the same compound?
A: The Drug uptake was 0.71 % ID/g.

Q: And the Drug uptake [17]?
A: Its Drug uptake is 1.36 % ID/g.

Q: And the Drug uptake [18]?
A: The Drug uptake was 5.68 % ID/g.

Q: What about the Drug uptake [19] of the same compound?
A: The Drug uptake was 0.84 % ID/g.

Q: And the Drug uptake [20]?
A: Its Drug uptake is 2.27 % ID/g.

Q: What about the Drug uptake [21] of the same compound?
A: Its Drug uptake is 1.35 % ID/g.

Q: What about the Drug uptake [22] of the same compound?
A: The Drug uptake was 0.42 % ID/g.

Q: What about the Drug uptake [23] of the same compound?
A: Its Drug uptake is 0.63 % ID/g.

Q: What about the Drug uptake [24] of the same compound?
A: The Drug uptake was 0.33 % ID/g.

Q: What about the Drug uptake [25] of the same compound?
A: Its Drug uptake is 21.5 % ID/g.

Q: And the Drug uptake [26]?
A: The Drug uptake was 6.21 % ID/g.

Q: And the Drug uptake [27]?
A: Its Drug uptake is 0.51 % ID/g.

Q: What about the Drug uptake [28] of the same compound?
A: Its Drug uptake is 3.02 % ID/g.

Q: And the Drug uptake [29]?
A: The Drug uptake was 0.29 % ID/g.

Q: What about the Drug uptake [30] of the same compound?
A: Its Drug uptake is 1.5 % ID/g.

Q: What about the Drug uptake [31] of the same compound?
A: Its Drug uptake is 0.99 % ID/g.

Q: What about the Drug uptake [32] of the same compound?
A: The Drug uptake was 1.1 % ID/g.

Q: What about the Drug uptake [33] of the same compound?
A: The Drug uptake was 2.22 % ID/g.

Q: And the Drug uptake [34]?
A: Its Drug uptake is 0.07 % ID/g.

Q: And the Drug uptake [35]?
A: The Drug uptake was 2.25 % ID/g.

Q: And the Drug uptake [36]?
A: The Drug uptake was 1.43 % ID/g.
